Where “and” joins values, the source holds several entries; their conditions need not be identical. Equal values may be shown once.
Target: T1, GVIA iPLA2 (Homo sapiens, UniProt O60733)
T1 sequence (O60733 1-806): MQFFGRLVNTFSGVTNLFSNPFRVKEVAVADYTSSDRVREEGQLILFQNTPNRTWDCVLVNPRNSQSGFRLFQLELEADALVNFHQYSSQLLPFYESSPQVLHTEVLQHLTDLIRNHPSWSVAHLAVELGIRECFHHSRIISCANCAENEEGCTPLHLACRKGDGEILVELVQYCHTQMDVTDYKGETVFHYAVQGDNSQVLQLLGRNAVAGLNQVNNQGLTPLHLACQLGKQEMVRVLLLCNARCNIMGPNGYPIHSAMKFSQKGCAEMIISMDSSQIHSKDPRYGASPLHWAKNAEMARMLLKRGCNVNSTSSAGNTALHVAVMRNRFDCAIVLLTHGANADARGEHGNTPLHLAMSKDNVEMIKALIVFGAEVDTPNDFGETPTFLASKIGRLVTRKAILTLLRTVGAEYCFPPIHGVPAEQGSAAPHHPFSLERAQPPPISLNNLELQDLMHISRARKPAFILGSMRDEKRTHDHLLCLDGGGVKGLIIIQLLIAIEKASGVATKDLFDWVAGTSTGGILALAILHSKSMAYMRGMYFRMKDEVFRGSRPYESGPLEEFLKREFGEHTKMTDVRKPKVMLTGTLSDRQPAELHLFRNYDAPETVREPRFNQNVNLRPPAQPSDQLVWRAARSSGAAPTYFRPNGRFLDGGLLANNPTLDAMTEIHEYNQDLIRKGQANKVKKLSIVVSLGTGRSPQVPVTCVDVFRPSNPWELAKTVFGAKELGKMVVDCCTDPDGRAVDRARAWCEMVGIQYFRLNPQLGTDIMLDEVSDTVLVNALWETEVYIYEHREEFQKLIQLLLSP
Experiment: In vitro GVIA iPLA2 inhibition, mixed micellar modified Dole assay
Format: biochemical
Details: mole fraction of inhibitor in total substrate interface required to inhibit the enzyme by 50%; mixed micelles
Summary of the method: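 Human GVIA iPLA2 on Triton X-100 mixed micelles, either 400 μM Triton X-100/99 μM DPPC/1.5 μM 14C-DPPC in 200 mM HEPES pH 7.0, 1 mM ATP, 2 mM DTT, 0.1 mg/ml BSA, or 400 μM Triton/98.3 μM PAPC/1.7 μM 14C-PAPC in 100 mM HEPES pH 7.5, 2 mM ATP, 4 mM DTT. XI(50) obtained when screening inhibition exceeded 90%: 7 points (typically 0.005–0.091 mole fraction), linear or one-site hyperbola (BMAX = 100) fit.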

CCCCCCCCCCCCCCC(=O)C(=O)N[C@@H](CCCC)C(=O)NCC(=O)OC [Compound 4a, (S)-Methyl 2-(2-(2-oxohexadecanamido)hexanamido)acetate]
GVIA iPLA2 XI(50): 0.045 ± 0.018 mole fraction

CCCCCCCCCCCCCCC(=O)C(=O)N[C@@H](CCCC)C(=O)NCC(=O)OCC [Compound 4c, (S)-Ethyl 2-(2-(2-oxohexadecanamido)hexanamido)acetate]
GVIA iPLA2 XI(50): 0.020 mole fraction and 0.020 ± 0.002 mole fraction

CCCCCCCCCCCCCCC(=O)C(=O)N[C@@H](CCCC)C(=O)NCC(=O)OC(C)(C)C [Compound 8a, (S)-tert-Butyl 2-(2-(2-oxohexadecanamido)hexanamido)acetate]
GVIA iPLA2 XI(50): 0.011 mole fraction and 0.011 ± 0.001 mole fraction

CCCCCCCCCCCCCCC(=O)C(=O)N[C@H](C(=O)NCC(=O)OC(C)(C)C)C(C)C [Compound 8b, (S)-tert-Butyl 2-(3-methyl-2-(2-oxohexadecanamido)butanamido)acetate]
GVIA iPLA2 XI(50): 0.044 ± 0.025 mole fraction

CCCCCCCCCCCCCCC(=O)C(=O)N[C@@H](CCCC)COCC(=O)OCC [Compound 13, (S)-Ethyl 2-(2-(2-oxohexadecanamido)hexyloxy)acetate]
GVIA iPLA2 XI(50): 0.017 mole fraction and 0.017 ± 0.002 mole fraction
